Source: ChEMBL document CHEMBL3797045, “Routes of Synthesis of Carbapenems for Optimizing Both the Inactivation of L,D-Transpeptidase LdtMt1 of Mycobacterium tuberculosis and the Stability toward Hydrolysis by β-Lactamase BlaC” (J Med Chem, 2016)

What was measured:
[1] = system: Mycobacterium tuberculosis; test: Activity at Mycobacterium tuberculosis beta lactamase BlaC expressed in Escherichia coli by spectrophotometric method
Procedure, shortened: (§1)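 BlaC produced in E. coli, purified by Ni-NTA affinity and size-exclusion chromatography. Carbapenem hydrolysis followed spectrophotometrically in 100 mM MES buffer, pH 6.4, at 20 °C. Direct determination of kcat and Km for substrates with Km above 10 μM. For the other compounds, kcat and Km were obtained by competition against the reporter substrate nitrocefin.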

[2] = system: Mycobacterium tuberculosis; test: Inhibition of Mycobacterium tuberculosis LdtMt1 expressed in Escherichia coli assessed as efficiency of acylation reaction by measuring ratio of K2 to Kapp by stopped-flow spectrofluorimetric method
Procedure, shortened: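 His-tagged LdtMt1 expressed in E. coli and purified by Ni2+-NTA affinity, then by size-exclusion chromatography in 100 mM sodium phosphate pH 6.4 with 300 mM NaCl. Inactivation kinetics measured by stopped-flow spectrofluorimetry in 100 mM sodium phosphate, pH 6.0, at 10 °C. k1, k2 and k2/Kapp were calculated from the fluorescence kinetics.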

[3] = system: Mycobacterium tuberculosis; test: Activity at Mycobacterium tuberculosis beta lactamase BlaC expressed in Escherichia coli assessed as ratio of Kcat to Km by spectrophotometric method; procedure, shortened: as §1

Compound	Km [1] [µM]	Ratio [2] [M⁻¹ s⁻¹]	kcat/Km [3] [M⁻¹ s⁻¹]
C[C@@H](O)[C@H]1C(=O)N2C(C(=O)O)=C(SCCc3cn(-c4ccccc4C(=O)O)nn3)[C@H](C)[C@H]12	3.3	26000	300
C[C@@H](O)[C@H]1C(=O)N2C(C(=O)O)=C(SCCc3cn(-c4cccc(C(=O)O)c4)nn3)[C@H](C)[C@H]12	19	36000	13000
C[C@@H](O)[C@H]1C(=O)N2C(C(=O)O)=C(S[C@@H]3CN[C@H](CNS(N)(=O)=O)C3)[C@H](C)[C@H]12	0.46	1500	1500
C[C@@H](O)[C@H]1C(=O)N2C(C(=O)O)=C(SCCc3ccccc3)[C@H](C)[C@H]12	1.5	39000	360
C[C@@H](O)[C@H]1C(=O)N2C(C(=O)O)=C(S[C@@H]3CN[C@H](C(=O)N(C)C)C3)[C@H](C)[C@H]12	0.92	1300	1000
C[C@@H](O)[C@H]1C(=O)N2C(C(=O)O)=C(SCCN)[C@H](C)[C@H]12	3.5	3600	320
C[C@@H](O)[C@H]1C(=O)N2C(C(=O)O)=C(S[C@@H]3CN[C@H](C(=O)Nc4cccc(C(=O)O)c4)C3)[C@H](C)[C@H]12	4.8	23000	330
CC(c1ccc(C(=O)O)cc1)n1cc(CCSC2=C(C(=O)O)N3C(=O)[C@H]([C@@H](C)O)[C@H]3[C@H]2C)nn1 (some centres not stated)	47	29000	3200
C[C@@H](O)[C@H]1C(=O)N2C(C(=O)O)=C(SCCc3cn(-c4ccccc4)nn3)[C@H](C)[C@H]12	0.31	26000	2100
CCSC1=C(C(=O)O)N2C(=O)[C@H]([C@@H](C)O)[C@H]2[C@H]1C	11	10800	3700
C[C@@H](O)[C@H]1C(=O)N2C(C(=O)O)=C(SCCc3cn(CCc4c[nH]c5ccccc45)nn3)[C@H](C)[C@H]12	0.17	28000	2000
C[C@@H](O)[C@H]1C(=O)N2C(C(=O)O)=C(SCCc3cn(CCCCC(=O)O)nn3)[C@H](C)[C@H]12	56	9600	5700
CCSC1=C(C(=O)O)N2C(=O)[C@H]([C@@H](C)OC(=O)c3ccccc3)[C@H]2[C@H]1C	1.2	3800	1500
CCSC1=C(C(=O)O)N2C(=O)[C@H]([C@@H](C)OC(=O)c3c(F)c(F)c(F)c(F)c3F)[C@H]2[C@H]1C	1.4	25000	840
